According to ChEMBL document CHEMBL1158705, “Dihydrochalcones from the leaves of Pieris japonica” (2005):

What was measured:
[1] = Inhibition of LPS-induced mouse B cells proliferation assessed as [3H]TdR incorporation at 1 uM […]; assay type: functional
How it was run: (§1)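 Mouse spleen cells (4 × 10^6/well) were cultured with test compound plus a selective stimulus: concanavalin A at 5 µg/mL for T cells, or E. coli LPS for B cells. Incubation was 48 h at 37 °C in 5% CO2, with a 0.25 µCi/well 3H-thymidine pulse over the final 6 h. Incorporated radioactivity was read by liquid scintillation, as the mean of triplicates, with Student t-test versus control.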

[2] = Inhibition of concanavalin A-induced mouse T cells proliferation assessed as [3H]TdR incorporation at 10 uM […]; assay type: functional, T-cell; how it was run: as §1
[3] = Inhibition of concanavalin A-induced mouse T cells proliferation assessed as [3H]TdR incorporation at 1 uM […]; assay type: functional, T-cell; how it was run: as §1
[4] = Inhibition of LPS-induced mouse B cells proliferation assessed as [3H]TdR incorporation at 0.1 uM […]; assay type: functional; how it was run: as §1
[5] = Inhibition of concanavalin A-induced mouse T cells proliferation assessed as [3H]TdR incorporation at 0.1 uM […]; assay type: functional, T-cell; how it was run: as §1
[6] = Inhibition of LPS-induced mouse B cells proliferation assessed as [3H]TdR incorporation at 10 uM […]; assay type: functional; how it was run: as §1

| Compound | Activity [1] | Activity [2] | Activity [3] | Activity [4] | Activity [5] | Activity [6] |
| --- | --- | --- | --- | --- | --- | --- |
| COc1c(O[C@@H]2O[C@H](CO)[C@@H](O)[C@H](O)[C@H]2O)cc(C(=O)CCc2ccc(O)cc2)cc1O[C@@H]1O[C@H](CO)[C@@H](O)[C@H](O)[C@H]1O | 22800 cpm | 74100 cpm | 74100 cpm | 30900 cpm | 84800 cpm | 24600 cpm |
| O=C(CCc1ccc(O)cc1)c1c(O)cc(O)cc1O[C@@H]1O[C@H](CO)[C@@H](O)[C@H](O)[C@H]1O [PHLORIZIN] | 32400 cpm | 33000 cpm | 35500 cpm | 33000 cpm | 36100 cpm | 30500 cpm |
| O=C(CCc1ccc(O)cc1)c1c(O)cc(O)cc1O [PHLORETIN] | 29300 cpm | 69400 cpm | 75700 cpm | 32700 cpm | 63900 cpm | 30700 cpm |
| COc1cc(O)c(C(=O)CCc2ccc(O)cc2)c(O)c1 [ASEBOGENIN] | 28300 cpm | 58400 cpm | 80300 cpm | 32500 cpm | 79300 cpm | 34100 cpm |
| COc1cc(O)c(C(=O)CCc2ccc(O)cc2)c(O[C@@H]2O[C@H](CO)[C@@H](O)[C@H](O)[C@H]2OC(C)=O)c1 | 45000 cpm | 70100 cpm | 81600 cpm | 46600 cpm | 83300 cpm | 29800 cpm |
| COc1cc(O)c(C(=O)CCc2ccc(O)c(O)c2)c(O[C@@H]2O[C@H](CO)[C@@H](O)[C@H](O)[C@H]2O)c1 | 22100 cpm | 33000 cpm | 71400 cpm | 22200 cpm | 66700 cpm | 24000 cpm |
| COc1cc(O)c(C(=O)CCc2ccc(O)cc2)c2oc3cc(O)c(O)cc3c12 [PIEROTIN B] | 28600 cpm | 10800 cpm | 59000 cpm | 22800 cpm | 76200 cpm | 3940 cpm |
| COc1cc(O)c(C(=O)CCc2ccc(O)cc2)c(O)c1Cc1c(OC)cc(O)c(C(=O)CCc2ccc(O)cc2)c1O [PIEROTIN A] | 32700 cpm | 22600 cpm | 75000 cpm | 38100 cpm | 75400 cpm | 36500 cpm |
| COc1cc(O)c(C(=O)CCc2ccc(O)cc2)c(O[C@@H]2O[C@H](CO)[C@@H](O)[C@H](O)[C@H]2O)c1 [ASEBOTIN] | 40700 cpm | 79600 cpm | 87200 cpm | 47400 cpm | 89800 cpm | 35200 cpm |
| COc1cc(O)c(C(=O)CCc2ccc(O)cc2)c(O[C@@H]2O[C@H](CO)[C@@H](O)C(=O)[C@H]2O)c1 | 35000 cpm | 32000 cpm | 26700 cpm | 34200 cpm | 38300 cpm | 16400 cpm |
